This note sets out measurements from ChEMBL document CHEMBL1255516, “Identification of a new biaryl scaffold generating potent renin inhibitors” (Bioorg Med Chem Lett, 2010).

Series [1] is described as follows: Half life in Sprague-Dawley rat at 4 mg/kg, iv. The series is classed as ADME, organism-based. Details: dose 4 mg/kg, route intravenous. The settings on record: in vivo. A digest of the protocol:
(§1)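 Sprague–Dawley rats dosed iv at 4 mpk as the HCl salt in 60% PEG 200/water, 1 ml/kg.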

Series [2] in a line: Volume of distribution at steady state in Sprague-Dawley rat at 4 mg/kg, iv. The following applies: in vivo, read-out: Vdss. The class given is ADME, organism-based. Also noted: dose 4 mg/kg, route intravenous. A digest of the protocol:
as §1

Another series deals with Rattus norvegicus. In words: AUC in Sprague-Dawley rat at 30 mg/kg, po. The settings on record: in vivo.
The target in series [3] is T1, Renin (Homo sapiens, UniProt P00797).
T1 sequence (P00797 whole entry): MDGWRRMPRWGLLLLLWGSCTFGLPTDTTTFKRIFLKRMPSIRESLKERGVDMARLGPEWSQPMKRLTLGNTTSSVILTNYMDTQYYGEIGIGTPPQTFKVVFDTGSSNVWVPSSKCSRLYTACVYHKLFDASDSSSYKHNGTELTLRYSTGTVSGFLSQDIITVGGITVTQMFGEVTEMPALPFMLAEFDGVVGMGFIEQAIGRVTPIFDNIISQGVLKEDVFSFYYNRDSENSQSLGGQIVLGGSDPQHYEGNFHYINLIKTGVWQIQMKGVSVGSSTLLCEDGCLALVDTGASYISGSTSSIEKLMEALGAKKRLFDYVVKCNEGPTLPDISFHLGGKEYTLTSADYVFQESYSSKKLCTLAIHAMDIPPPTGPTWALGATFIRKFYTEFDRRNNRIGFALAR
In words: Inhibition of human recombinant renin in phosphate buffer. Summed up:
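Recombinant human renin in PBS with 1 mM EDTA, 0.1% BSA, pH 7.4, premixed at 4 °C with human tetradecapeptide(1–14) substrate (stock 5 μM in 10 mM HCl) and hydroxyquinoline sulfate (stock 30 mM). Compounds diluted in DMSO were added, then incubated 3 h at 37 °C. Angiotensin I accumulation was measured; IC50 from % inhibition curve fit, mean of at least two experiments.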

Series [4] has as its target T1, Renin. In words: Inhibition of human recombinant renin in plasma. A digest of the protocol:
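Pooled frozen human citrate plasma supplemented with recombinant human renin (150 pg/ml final). Inhibitor in DMSO at various concentrations added to a 7:1 mix of plasma and trapping anti-angiotensin I antibody (final antiserum 1:50,000) in Tris/EDTA, pH 7.2.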

Series [5] is described as follows: Clearance in Sprague-Dawley rat at 4 mg/kg, iv. The series is classed as ADME, organism-based. Also noted: dose 4 mg/kg, route intravenous. The following applies: in vivo. Summed up:
as §1

Series [6] in a line: Oral bioavailability in Sprague-Dawley rat at 30 mg/kg. The class given is ADME, organism-based. The following applies: in vivo. A digest of the protocol:
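Sprague–Dawley rats dosed orally at 30 mpk as the HCl salt in 0.5% methocel, 5 ml/kg; iv reference dose 4 mpk in 60% PEG 200/water, 1 ml/kg.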

The nature of series [7]: AUC in Sprague-Dawley rat at 30 mg/kg, po. The following applies: Sprague-Dawley, plasma.

Usually half-life stands for the time needed for the level to fall by half in the phase considered. A lower half-life goes with fast loss. For orientation: AUC means concentration integrated over time. Compound `COCCCc1ccc(Cl)c(CN(C(=O)[C@@H](CN)Cc2ccc(OCCOc3c(Cl)cc(C)cc3Cl)cc2)C2CC2)c1` gave a half-life in series [1] of 6 h. Also, in series [2], the Vd was found to be 12 L/kg. This compound showed an AUC with Rattus norvegicus of 8.3 µM·h.

In general, IC50 refers to the concentration that inhibits the measured activity by half. With `COC(=O)CCc1ccccc1-c1ccc(C(CN)Cc2ccc(OCCOc3c(Cl)cc(C)cc3Cl)cc2)c(C)c1` (stereo not drawn), the IC50 at Renin [3] was found to be 0.09 nM; on Renin [4], 141 nM.

As for `Cc1cc(Cl)c(OCCOc2ccc(CC(CN)c3ccc(-c4ccccc4CCC(=O)N(C)C)cc3C)cc2)c(Cl)c1` (stereo not drawn), the IC50 at Renin [4] was 1110 nM.

Consider `Cc1cc(Cl)c(OCCOc2ccc(CC(CN)c3ccc(-c4ccccc4CCOC(N)=O)cc3C)cc2)c(Cl)c1` (stereo not drawn), for which the figures for the half-maximal inhibitory concentration (IC50) at Renin [3] and at Renin [4] were 1.02 nM and 103 nM, respectively.

Broadly, the clearance is the rate of elimination divided by the concentration. Low readings indicate inefficient removal, high ones efficient removal. A word on the bioavailability: it is dose-corrected exposure relative to a reference, in per cent. Read a low bioavailability as poor availability. Turning to `CC(=O)NCCc1ccccc1-c1ccc(C(CN)Cc2ccc(OCCOc3c(Cl)cc(C)cc3Cl)cc2)c(C)c1` (stereo not drawn), in series [5], the clearance was determined as 34 mL/min/kg. In series [1], this compound gave a half-life of 7 h. Also, in series [6], the bioavailability was determined as 23%. For the same compound, the Vd in series [2] was 9 L/kg. The IC50 at Renin [3] amounted to 0.04 nM. Also, the AUC in series [7] stood at 5.5 µM·h.

As to `CC(=O)NCCCc1ccccc1-c1ccc(C(CN)Cc2ccc(OCCOc3c(Cl)cc(C)cc3Cl)cc2)c(C)c1` (stereo not drawn), the half-inhibitory concentration (IC50) on Renin [3] was determined as 0.97 nM; on Renin [4] it was 131 nM.

Consider `Cc1cc(Cl)c(OCCOc2ccc(CC(CN)c3ccc(-c4ccccc4Cl)cc3Cl)cc2)c(Cl)c1` (stereo not drawn), for which, on Renin [3], the concentration for half-maximal inhibition (IC50) is 0.52 nM.

Take `COCCCc1ccccc1-c1ccc(C(CN)Cc2ccc(OCCOc3c(Cl)cc(C)cc3Cl)cc2)c(C)c1` (stereo not drawn): on Renin [3], the concentration for half-maximal inhibition (IC50) is 0.44 nM.

Take `COC(=O)Cc1ccccc1-c1ccc(C(CN)Cc2ccc(OCCOc3c(Cl)cc(C)cc3Cl)cc2)c(C)c1` (stereo not drawn): the IC50 at Renin [3] is 12.9 nM; on Renin [4], 534 nM.

For the compound `CC(=O)NCc1ccccc1-c1ccc(C(CN)Cc2ccc(OCCOc3c(Cl)cc(C)cc3Cl)cc2)c(C)c1` (stereo not drawn), the IC50 at Renin [3] was 2.1 nM; at Renin [4], 138 nM.

Regarding `Cc1cc(Cl)c(OCCOc2ccc(CC(CN)c3ccc(-c4cnc5cnccn45)cc3C)cc2)c(Cl)c1` (stereo not drawn), the concentration for half-maximal inhibition (IC50) was determined as 3.9 nM at Renin [3] and 416 nM on Renin [4].

In the case of `Cc1cc(Cl)c(OCCOc2ccc(CC(CN)c3ccc(-c4ccnc(N)c4)cc3C)cc2)c(Cl)c1` (stereo not drawn), the results for the IC50 on Renin [3] and at Renin [4] were 1.7 nM and 228 nM, respectively.

`Cc1cc(Cl)c(OCCOc2ccc(CC(CN)c3ccc(-c4cncnc4)cc3C)cc2)c(Cl)c1` (stereo not drawn): the half-inhibitory concentration (IC50) worked out at 4.9 nM on Renin [3] and 614 nM at Renin [4].
